The values that follow come from ChEMBL document CHEMBL4813947, “New dual ATP-competitive inhibitors of bacterial DNA gyrase and topoisomerase IV active against ESKAPE pathogens” (Eur J Med Chem, 2021).

pIC50: −log10 of the molar value. Values after ≈ are worked out from the molar mass of the structure shown.

In assay [1] the target is DNA gyrase (Staphylococcus aureus, UniProt P0A0K8+P20831). Kind of assay: Inhibition of Staphylococcus aureus DNA gyrase assessed reduction in supercoiling of relaxed pNO1 DNA measured after 30 mins by fluorescence assay.
Assay [2] is described as follows: Inhibition of Staphylococcus aureus topoisomerase assessed as reduction in relaxation of supercoiled pNO1 DNA measured after 30 mins by fluorescence assay. The method, boiled down: (§1)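 Enzyme run per an earlier-reported procedure; IC50 fitted from seven inhibitor concentrations, mean of three independent measurements.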
Assay [3] in a line: Inhibition of Escherichia coli topoisomerase assessed as reduction in relaxation of supercoiled pNO1 DNA measured after 30 mins by fluorescence assay. The procedure, abridged: as §1
The subject of another assay is Acinetobacter baumannii. Kind of assay: Antibacterial activity against Acinetobacter baumannii ATCC 17978 assessed as inhibition of bacterial growth by CLSI protocol based broth microdilution assay. The class given is functional. (In general: In broth dilution the organism is exposed to a series of concentrations in liquid medium.)
The next assay deals with Pseudomonas aeruginosa. Nature of the assay: Antibacterial activity against Pseudomonas aeruginosa ATCC 27853 assessed as inhibition of bacterial growth by CLSI protocol based broth microdilution assay. The class given is functional.
The subject of another assay is Klebsiella pneumoniae. Nature of the assay: Antibacterial activity against Klebsiella pneumoniae ATCC 10031 assessed as inhibition of bacterial growth by CLSI protocol based broth microdilution assay. The class given is functional.
In assay [4] the test system is Staphylococcus aureus. Kind of assay: Antibacterial activity against Staphylococcus aureus ATCC 29213 assessed as inhibition of bacterial growth by CLSI protocol based broth microdilution assay. The class given is functional.
Another assay concerns Enterococcus faecalis. Kind of assay: Antibacterial activity against Enterococcus faecalis ATCC 29212 assessed as inhibition of bacterial growth by CLSI protocol based broth microdilution assay. The class given is functional.
Assay [5] deals with Staphylococcus aureus. Nature of the assay: Antibacterial activity against methicillin-resistant Staphylococcus aureus ATCC 43300 assessed as inhibition of bacterial growth by CLSI protocol based broth microdilution assay. The class given is functional. The method, boiled down: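 Minimum inhibitory concentration by standard serial broth microdilution following CLSI guidelines. Medium was MHBII broth (22 g/L powder: beef extract, casein acid hydrolysate, starch), with MHBII agar (14 g agar per L broth). Where noted, assayed without and with efflux pump substrate phenylalanine-arginine β-naphthylamide (PAβN).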

Another assay has as its system Escherichia coli. Kind of assay: Antibacterial activity against Escherichia coli ATCC 25922 assessed as inhibition of bacterial growth by CLSI protocol based broth microdilution assay. The class given is functional.
Assay [6] deals with DNA gyrase (Escherichia coli, UniProt P0AES4+P0AES6). Kind of assay: Inhibition of Escherichia coli DNA gyrase assessed as reduction in supercoiling of relaxed pNO1 DNA measured after 30 mins by fluorescence assay.

Sequence of DNA gyrase (Staphylococcus aureus, UniProt P0A0K8+P20831) (P0A0K8 whole entry): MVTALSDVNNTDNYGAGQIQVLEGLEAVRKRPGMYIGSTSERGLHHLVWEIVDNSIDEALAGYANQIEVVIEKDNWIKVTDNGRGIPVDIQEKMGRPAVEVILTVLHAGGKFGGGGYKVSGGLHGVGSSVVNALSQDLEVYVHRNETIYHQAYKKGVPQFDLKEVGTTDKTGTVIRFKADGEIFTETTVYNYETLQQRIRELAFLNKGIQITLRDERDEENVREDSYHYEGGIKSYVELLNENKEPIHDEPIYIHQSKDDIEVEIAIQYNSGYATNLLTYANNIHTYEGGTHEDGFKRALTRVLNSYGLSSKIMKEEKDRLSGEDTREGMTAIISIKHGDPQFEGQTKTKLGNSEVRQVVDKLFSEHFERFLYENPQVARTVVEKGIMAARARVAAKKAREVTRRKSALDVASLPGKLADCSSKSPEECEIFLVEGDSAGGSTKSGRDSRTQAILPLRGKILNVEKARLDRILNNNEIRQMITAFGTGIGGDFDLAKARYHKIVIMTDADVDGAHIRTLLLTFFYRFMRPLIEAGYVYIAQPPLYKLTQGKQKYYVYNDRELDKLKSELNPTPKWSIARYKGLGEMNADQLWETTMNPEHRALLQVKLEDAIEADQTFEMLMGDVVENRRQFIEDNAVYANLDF
Sequence of DNA gyrase (Staphylococcus aureus, UniProt P0A0K8+P20831) (P20831 whole entry): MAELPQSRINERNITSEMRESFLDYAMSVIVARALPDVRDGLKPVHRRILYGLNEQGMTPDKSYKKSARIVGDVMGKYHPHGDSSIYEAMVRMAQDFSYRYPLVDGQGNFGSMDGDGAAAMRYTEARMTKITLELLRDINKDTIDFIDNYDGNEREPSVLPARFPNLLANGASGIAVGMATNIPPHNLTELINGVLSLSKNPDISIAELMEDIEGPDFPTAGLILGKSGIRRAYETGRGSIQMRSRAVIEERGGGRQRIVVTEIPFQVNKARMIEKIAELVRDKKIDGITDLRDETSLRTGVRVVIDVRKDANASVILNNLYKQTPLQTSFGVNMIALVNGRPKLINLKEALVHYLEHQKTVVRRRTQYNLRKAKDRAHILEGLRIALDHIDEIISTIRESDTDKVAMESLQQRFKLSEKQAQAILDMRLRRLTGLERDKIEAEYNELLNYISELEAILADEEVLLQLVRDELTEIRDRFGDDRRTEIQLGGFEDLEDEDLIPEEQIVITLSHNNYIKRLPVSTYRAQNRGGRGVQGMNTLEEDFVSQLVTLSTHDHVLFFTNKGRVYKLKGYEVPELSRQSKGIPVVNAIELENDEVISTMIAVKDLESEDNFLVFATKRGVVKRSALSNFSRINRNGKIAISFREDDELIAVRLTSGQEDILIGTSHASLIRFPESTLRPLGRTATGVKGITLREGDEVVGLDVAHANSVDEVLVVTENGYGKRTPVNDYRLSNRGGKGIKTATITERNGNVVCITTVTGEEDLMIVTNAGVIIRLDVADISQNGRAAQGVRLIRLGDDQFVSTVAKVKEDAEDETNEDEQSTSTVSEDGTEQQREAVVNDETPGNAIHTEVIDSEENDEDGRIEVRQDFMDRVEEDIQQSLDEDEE

Usually pIC50 stands for the negative decadic logarithm of the IC50, by convention in mol/L. One may read the MIC as the lowest concentration that inhibits growth of the organism. Turning to `Cc1[nH]c(C(=O)Nc2nc3c(OCc4ccccc4)cc(C(=O)NCC#N)cc3s2)c(Cl)c1Cl`, the pIC50 at DNA gyrase [1] is 6.74; in assay [2], under 6.00; in assay [3], under 6.00; on DNA gyrase [6], over 8.00. The MIC is over 64 µg/mL in the assay on Acinetobacter baumannii; over 64 µg/mL in the assay on Pseudomonas aeruginosa; over 64 µg/mL in the assay with Klebsiella pneumoniae; 4 µg/mL (≈ 7.78 µM) in the assay with Staphylococcus aureus [4]; 16 µg/mL (≈ 31.1 µM) in the assay on Enterococcus faecalis; 4 µg/mL (≈ 7.78 µM) with Staphylococcus aureus [5]. Further, the minimal inhibitory concentration (MIC) in the assay with Escherichia coli is over 64 µg/mL.

In the case of `CCN(C(=O)c1[nH]c(C)c(Cl)c1Cl)c1nc2ccc(C(=O)O)cc2s1`, the pIC50 at DNA gyrase [1] was 7.49; in assay [2], 6.64; in assay [3], under 6.00; at DNA gyrase [6], over 8.00. Further, the MIC in the assay with Acinetobacter baumannii is 16 µg/mL (≈ 40.2 µM); in the assay with Pseudomonas aeruginosa, over 64 µg/mL; in the assay with Klebsiella pneumoniae, 16 µg/mL (≈ 40.2 µM); in the assay on Staphylococcus aureus [4] it was 0.125 µg/mL (≈ 0.314 µM); with Enterococcus faecalis it was 0.125 µg/mL (≈ 0.314 µM); in the assay with Staphylococcus aureus [5], 8 µg/mL (≈ 20.1 µM). Also, the MIC in the assay with Escherichia coli worked out at 32 µg/mL (≈ 80.3 µM).

`Cc1[nH]c(C(=O)Nc2nc3ccc(C(=O)NCCC(=O)O)cc3s2)c(Cl)c1Cl`: the pIC50 against DNA gyrase [1] is 7.15; in assay [2] it was 7.40; in assay [3], 6.68; at DNA gyrase [6], over 8.00. In addition, the MIC was over 64 µg/mL in the assay with Acinetobacter baumannii; over 64 µg/mL in the assay with Pseudomonas aeruginosa; 8 µg/mL (≈ 18.1 µM) in the assay on Klebsiella pneumoniae; 32 µg/mL (≈ 72.5 µM) with Staphylococcus aureus [4]; 2 µg/mL (≈ 4.53 µM) with Enterococcus faecalis; 8 µg/mL (≈ 18.1 µM) with Staphylococcus aureus [5]. Further, the MIC with Escherichia coli is over 64 µg/mL.

For `Cc1[nH]c(C(=O)Nc2nc3c(O)cc(C(=O)O)cc3s2)c(Cl)c1Cl`, the pIC50 is 7.66 on DNA gyrase [1], 6.92 in assay [2], 6.89 in assay [3] and over 8.00 at DNA gyrase [6]. Further, the MIC in the assay on Acinetobacter baumannii is over 64 µg/mL; in the assay with Pseudomonas aeruginosa, over 64 µg/mL; with Klebsiella pneumoniae it was 4 µg/mL (≈ 10.4 µM); in the assay with Staphylococcus aureus [4] it was 16 µg/mL (≈ 41.4 µM); in the assay on Enterococcus faecalis, 2 µg/mL (≈ 5.18 µM); with Staphylococcus aureus [5], 4 µg/mL (≈ 10.4 µM). The MIC in the assay on Escherichia coli was over 64 µg/mL.

`Cc1[nH]c(C(=O)Nc2nc3ccc(C(=O)O)cc3s2)c(Cl)c1Br`: the negative-log IC50 (pIC50) is 7.62 at DNA gyrase [1], 7.21 in [2], 6.66 in [3] and over 8.00 at DNA gyrase [6]. The MIC in the assay on Acinetobacter baumannii came out at 4 µg/mL (≈ 9.65 µM); in the assay on Pseudomonas aeruginosa it was 8 µg/mL (≈ 19.3 µM); in the assay with Klebsiella pneumoniae it was 2 µg/mL (≈ 4.82 µM); with Staphylococcus aureus [4], 0.125 µg/mL (≈ 0.301 µM); in the assay with Enterococcus faecalis it was 0.0625 µg/mL (≈ 0.151 µM); with Staphylococcus aureus [5], 2 µg/mL (≈ 4.82 µM). Besides, the MIC in the assay on Escherichia coli was over 64 µg/mL.
